# S1P4 antag – human S1P4 receptor antagonism; AID 1510; inhibition, % at 4.98 µM; S1P4-expressing cells, antagonist mode, reporter read-out; O95977; 0.26% of 220,000 active; in the data active = inhibition above about 29%;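 also: 0% = wells stimulated with agonist and 100% = vehicle wells without agonist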
# Target sequence (O95977 whole entry, looked up): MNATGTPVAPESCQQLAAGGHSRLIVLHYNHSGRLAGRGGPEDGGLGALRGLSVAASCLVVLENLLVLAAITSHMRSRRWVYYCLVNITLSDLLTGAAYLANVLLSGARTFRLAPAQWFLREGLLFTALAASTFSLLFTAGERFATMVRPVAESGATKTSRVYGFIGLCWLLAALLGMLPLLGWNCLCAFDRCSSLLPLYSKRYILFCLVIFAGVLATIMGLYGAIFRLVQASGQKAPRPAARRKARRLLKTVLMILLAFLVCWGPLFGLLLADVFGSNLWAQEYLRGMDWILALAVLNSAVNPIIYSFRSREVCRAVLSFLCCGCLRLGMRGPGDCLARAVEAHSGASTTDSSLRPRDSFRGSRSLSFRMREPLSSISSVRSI
# Calb biofilm kill – mixtures killing C. albicans biofilm; C. albicans biofilm persisters + clotrimazole, fluorescence viability; primary screen in compound mixtures of four per well; inhibition, % at 7.6 µM; 0.02% of 120,000 active;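 active = inhibition above 30.3% in the primary screen of four-compound pools, then above 30% when the compound was retested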;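 also: compounds exposed to preformed 24 h biofilms for 48 h; 0% = untreated biofilm control and 100% = clotrimazole plus chlorhexidine kill blank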
#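 Assay system: C. albicans biofilms / Medium: RPMI/MOPS medium, pH 7.0 / Schedule: biofilm formation 24 h, compound exposure 48 h, 37 °C / Measured by: Alamar Blue fluorescence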
# S1P3 antag-1 – antagonists of human S1P3 receptor; Q99500; CHO S1P3 NFAT-BLA reporter, FRET fluorescence, antagonist mode; inhibition, % at 4.98 µM; 0.27% of 170,000 active; AID 485;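 active = inhibition above the plate cutoff, the mean inhibition of test wells on that plate plus 3 SD, cut at about 28% in these data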;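 also: cells challenged with S1P at its EC80 of 0.8 µM; blue over green emission ratio from cleaved BLA substrate after 4 h stimulation; 0% = S1P-stimulated wells and 100% = unstimulated DMSO-only wells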
# HMGR II inh – blocks class II HMG-CoA reductase of Enterococcus faecalis; purified E. faecalis HMGR, NADPH absorbance 340 nm kinetic; inhibition, % at 10 µM; 0.41% of 190,000 active;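 active = inhibition above a set limit, the median over all tested compounds plus 3 SD, cut at about 9.5% in these data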;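 also: enzyme runs in reverse so mevalonate oxidation gives rising NADPH absorbance; 0% = complete reaction with DMSO and 100% = background rate lacking mevalonate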
# S1P4 ag – human S1P4 receptor agonism. S1P4-expressing cell line, agonist reporter assay. AID 1509. O95977. activation, % at 4.98 µM. 0.35% of 220,000 active; in the data active = activation above about 11%;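 also: 0% = DMSO vehicle and 100% = reference agonist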
# Rad51 HR inh – Rad51 (human) homologous recombination inhibition; AID 1385; 0.085% of 200,000 active; inhibition, % at 10 µM; hRad51 DNA strand exchange, fluorescence dequenching;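 active = inhibition above 40% at the single screening dose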;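 also: 0% = DMSO control wells and 100% = blanks with heterologous ssDNA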
#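 material = hRad51 filaments on single-stranded DNA | timing = filaments 15 min 37 °C, then compound 30 min | signal = FRET fluorescence dequenching, excitation 485 nm, emission 520 nm | benchmarks = control wells and blank wells on each plate | evaluation = percent inhibition relative to plate controls and blanks | compound = 10 µM final, single point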
# S1P3 antag-2 – confirmation of human S1P3 receptor antagonists | shares compounds with S1P3 antag-1 | 30% of 240 active | AID 1429 | inhibition, % at 4.98 µM | CHO S1P3 NFAT-BLA reporter, FRET, antagonist mode;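 active = inhibition above the hit threshold that was computed for the earlier primary screen, cut at about 30% in these data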;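 also: 0% = S1P-stimulated wells and 100% = unstimulated DMSO-only wells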
# Starred values were filed as active, the others as inactive; i = inactive; . = no result shown; ! = not confirmed by another sample. Shown are actives, neighbours in structure and some others; about 1.2% of the full set was active somewhere.
SMILES,S1P4 antag,Calb biofilm kill,S1P3 antag-1,HMGR II inh,S1P4 ag,Rad51 HR inh,S1P3 antag-2
CNc1nc(Nc2ccccc2)nc(OCC(F)(F)F)n1,-6,9,39*,-4,-1,-10,-5
O=C(CN(Cc1ccccc1Cl)C(=O)c1ccc(CN2CCOCC2)o1)NCc1ccccc1,-38,.,-1,-3,0,4,.
COc1ccc(C(=O)NC(Nc2ccc(C)cc2)C(Cl)(Cl)Cl)cc1 (stereo not drawn),-20,7,44*,-9,-1,-1,58*
COc1cnc(-c2ccccn2)nc1Oc1ccc(F)cc1F,9,18,29*,-1,1,-10,-4
O=C(COc1ccccc1)Nc1cccc2nsnc12,-3,.,18,-1,1,-2,.
Cc1sc2nc(-c3cccnc3)nc(Cl)c2c1-c1ccccc1,-9,16,-2,-6,1,-2,.
Cc1cc(C(=O)CSc2nnc(-c3ccccc3)n2C)c(C)n1C,-12,.,6,5,0,-4,.
O=C1S/C(=C/c2ccccc2)C(=O)N1CC(O)Cn1c2ccccc2c2ccccc21 (stereo not drawn),-9,25,40*,-1,0,0,-18
Cc1csc(SCC(=O)NC(=O)C2CCCCC2)n1,2,-2,1,-7,-1,16,.
Cc1cccc(C2(c3cccc(C)c3)CC2C(=O)Nc2ccc([N+](=O)[O-])cc2O)c1 (stereo not drawn),-1,16,76*,-6,1,.,73*
CCC/C=C1/CCCOC(C(=O)NCCN2CCOCC2)(C(F)(F)F)C1 (stereo not drawn),.,.,.,.,.,-3,.
CCN(CC)S(=O)(=O)c1ccc2c(c1)nc(CCC(=O)OCC(=O)Nc1c(F)cccc1F)n2C,0,17,-30,-7,0,.,.
O=C(CNc1n[nH]c(=O)[nH]c1=O)N/N=C/c1cccnc1,-6,13,39*,-5,0,26,-12
CCCCOc1ccc(-c2nnn(CC(=O)NCc3ccco3)n2)cc1,-6,.,-43,-1,-2,5,.
Cc1c(Cl)cn2c(=O)cc(CN(C)Cc3nc4ccccc4c(=O)[nH]3)nc2c1Cl,-14,16,34*,-9,1,-4,-14
Cn1nc(-c2ccccn2)nc2c(=O)n(C)c(=O)nc1-2,104*,13,81*,.,1,-28,90*
C/C(=N\Nc1ccc([N+](=O)[O-])cc1)c1ccc(O)cc1,23,12,34*,0,0,-154,27
Cc1ccc(NC(=O)C(OC(=O)c2ccccc2Cl)c2ccccc2)cc1Cl (stereo not drawn),-16,14,29*,-2,2,1,40*
Cc1cc(C)nc(N(C#N)S(=O)(=O)c2ccc(Br)cc2)n1,-2,.,.,-3,-2,.,.
Cc1cc(C(=O)OC(C(=O)Nc2ccc(C)c(Cl)c2)c2ccccc2)c(C)o1 (stereo not drawn),1,18,53*,3,0,-1,40*
CN1C(=O)c2ccccc2OC1(C)Cc1ccccc1 (stereo not drawn),-6,11,15,-9,-2,14,.
O=C(NCCO)c1cccc(S(=O)(=O)N2CCCCC2)c1,-7,.,-6,-7,0,-5,.
CC(=O)NCCCc1nc2ccccc2n1Cc1cc(C)ccc1C,-2,11,12,-4,1,3,.
CCOc1ccc(N(CC(=O)NC(C)(C)C)S(=O)(=O)c2c(C)noc2C)cc1,-6,.,2,2,0,1,.
O=C(Nc1ccc2ccccc2c1)C(c1ccccc1)C1CCCC1 (stereo not drawn),1,0,55*,-6,0,-1,66*
SMILES,S1P4 antag,Calb biofilm kill,S1P3 antag-1,HMGR II inh,S1P4 ag,Rad51 HR inh,S1P3 antag-2
O=C(O)c1cccc(-c2ccc(/C=N/Nc3ccc([N+](=O)[O-])cc3)o2)c1,20,14,14,.,-1,-180,.
CCC(C)(C)C1CCc2c(sc(N)c2C(N)=O)C1 (stereo not drawn),-11,9,38*,-4,1,-6,-3
CCN(C(=O)CN1CCN(c2ccccc2)CC1)c1c(N)n(Cc2ccccc2)c(=O)[nH]c1=O,1,.,-4,-4,0,-10,.
O=C(COC(=O)[C@H](Cc1ccccc1)NC(=O)c1cccs1)Nc1ccccc1C(F)(F)F,-13,11,-11,-3,2,3,.
O=C(O)c1ccc(-c2ccc(/C=N/Nc3ccc([N+](=O)[O-])cc3)o2)cc1,6,25,29*,.,3,i,-1
Clc1ccccc1C1=CC(c2ccco2)n2ncnc2N1 (stereo not drawn),0,30,32*,.,0,.,7
FC(F)(F)c1cccc(NC(=S)NC(c2ccccc2)c2ccccc2)c1,5,9,45*,-5,4,2,49*
CCc1ccc(NC(=O)C(CC)c2ccccc2)cc1 (stereo not drawn),-10,12,29*,-2,-1,.,22
COc1ccc(CCNc2ncnc3sccc23)cc1OC,-13,14,49*,-2,1,-18,23
COc1ccc(OC)c(Nc2ccc(Nc3cc(OC)ccc3OC)nn2)c1,-1,9,31*,-1,0,4,13
COc1cccc(CNC(=O)CSc2ccc(-c3ccncc3)nn2)c1,3,14,-13,-7,-1,8,.
O=C(O)CCC(=O)Nc1nnc(C(F)(F)F)s1,-4,.,-19,2,-1,2,.
N#Cc1c(NC(=O)/C=C/c2ccco2)sc2c1CCCC2,2,13,29*,0,2,-13,29*
CCOC(=O)c1c(N)sc2c1CCC(C)C2 (stereo not drawn),1,.,-12,-5,0,0,.
COc1ccc(C(=O)NCc2ccc(-n3cccc3)cc2)cc1OC,-2,18,41*,-6,1,-5,-15
CCC(C(=O)Nc1ccc(C)cc1)c1ccccc1 (stereo not drawn),2,19,27,-1,0,3,.
CCOC(=O)C1CCCN(S(=O)(=O)c2ccc(S(=O)(=O)N(CC)CC)cc2)C1 (stereo not drawn),12,26,48*,5,0,-4,22
C#CC(CC)(CC)NC(=S)Nc1cccc(C(C)=O)c1,-9,14,.,-3,-3,-8,.
COc1ccc(NC(=O)CNS(=O)(=O)c2ccc(Cl)cc2)cc1,-8,20,.,4,-1,-10,.
COc1ccc(N2CCN(CC(=O)NC(=O)NC(C)(C)C)CC2)cc1,5,7,-12,-12,1,8,.
OCCNCCCOc1cc(Cl)ccc1Cl,2,14,36*,0,2,6,-9
CC(C)CCNC(=S)NC1CCCC1,-7,.,.,-4,2,-8,.
